# Measured values gathered from unrelated publications.
# Cell line: HepG2
# Observed: cell growth or viability
SMILES,method,time,IC50
Cc1ccc(-c2cc(-c3c(Cl)cccc3Cl)c3c(=O)n(C)c(=O)n(C)c3n2)cc1,MTT,48 h,7.49 µM
Cc1nc(Nc2ncc(C(=O)Nc3c(C)cccc3Cl)s2)cc(N2CCN(CCO)CC2)n1,MTT,24 h,60.8 µM
COc1nc(NCc2cn(-c3ccc(C(=O)Nc4ccc(C(F)(F)F)cc4)cc3)nn2)nc(OC)n1,MTT,72 h,0.0651 µM
CN(C)c1cc(NC(=O)Cc2ccncc2)c(O)c2c1C[C@H]1C[C@H]3[C@H](N(C)C)C(O)=C(C(N)=O)C(=O)[C@@]3(O)C(O)=C1C2=O,ATP luminescence,72 h,> 200 µg/mL
Cc1ccc(-c2cc(-c3ccc(Cl)c(F)c3)c3c(=O)[nH]c(=O)[nH]c3n2)cc1,MTT,48 h,15.7 µM
COc1nc(NCc2cn(-c3ccc(C(=O)Nc4ccccc4)cc3)nn2)nc(OC)n1,MTT,72 h,1.48 µM
Cc1ccc(-c2cc(-c3ccc(N(C)C)cc3)c3c(=O)[nH]c(=O)[nH]c3n2)cc1,MTT,48 h,12.1 µM
CN(C)c1cc(NC(=O)Cc2cnccn2)c(O)c2c1C[C@H]1C[C@H]3[C@H](N(C)C)C(O)=C(C(N)=O)C(=O)[C@@]3(O)C(O)=C1C2=O,ATP luminescence,72 h,> 200 µg/mL
COc1cccc2c1C(=O)c1c(O)c3c(c(O)c1C2=O)C[C@@](O)(C(=O)CO)C[C@@H]3O[C@H]1C[C@H](N)[C@H](O)[C@H](C)O1,MTT,72 h,0.54 µM
COc1ccc2[nH]c(C(=O)Nc3nc(CC(=O)O)cs3)cc2c1,MTT,24 h,59.8 µM
CN(C)c1cc(NC(=O)Cc2ccccn2)c(O)c2c1C[C@H]1C[C@H]3[C@H](N(C)C)C(O)=C(C(N)=O)C(=O)[C@@]3(O)C(O)=C1C2=O,ATP luminescence,72 h,> 200 µg/mL
COc1ccc(-c2cc(-c3ccccc3Cl)c3c(=O)n(C)c(=O)n(C)c3n2)cc1,MTT,48 h,18.9 µM
CN(C)c1cc(NC(=O)Cc2ncccn2)c(O)c2c1C[C@H]1C[C@H]3[C@H](N(C)C)C(O)=C(C(N)=O)C(=O)[C@@]3(O)C(O)=C1C2=O,ATP luminescence,72 h,108 µg/mL
COc1ccc(-c2cc(-c3ccccc3Cl)c3c(=O)[nH]c(=O)[nH]c3n2)cc1,MTT,48 h,18.9 µM
CCCOc1nc(-c2cccc(O)c2)cc(-c2cc3cc(Cl)ccc3nc2N2CCOCC2)c1C#N,MTT,72 h,0.084 µM
O=C(C=Cc1ccccc1)Nc1cc(-c2ccnc(N3CCC(O)CC3)c2)ccn1,MTT,72 h,0.111 µM
COc1ccc(-c2cc(-c3cccc(Br)c3)c3c(=O)n(C)c(=O)n(C)c3n2)cc1,MTT,48 h,12.4 µM
CN(C)c1cc(NC(=O)CNC(C)(C)C)c(O)c2c1C[C@H]1C[C@H]3[C@H](N(C)C)C(O)=C(C(N)=O)C(=O)[C@@]3(O)C(O)=C1C2=O,ATP luminescence,72 h,> 200 µg/mL
Cc1ccc(-c2cc(-c3ccc(N(C)C)cc3)c3c(=O)n(C)c(=O)n(C)c3n2)cc1,MTT,48 h,14.4 µM
CN(C)c1cc(NC(=O)Cc2cccnc2)c(O)c2c1C[C@H]1C[C@H]3[C@H](N(C)C)C(O)=C(C(N)=O)C(=O)[C@@]3(O)C(O)=C1C2=O,ATP luminescence,72 h,> 200 µg/mL
O=C(Cc1csc(NC(=O)c2cc3ccccc3[nH]2)n1)NO,MTT,24 h,67.9 µM
Clc1ccc(-c2nnc(Nc3ccc(C4=NNC(c5ccc(Cl)cc5)C4)cc3)c3ccccc23)cc1 (stereo not drawn),MTT,72 h,0.8 µM
CN(C)c1cc(NC(=O)Cc2ccccc2)c(O)c2c1C[C@H]1C[C@H]3[C@H](N(C)C)C(O)=C(C(N)=O)C(=O)[C@@]3(O)C(O)=C1C2=O,ATP luminescence,72 h,63.7 µg/mL
Nc1n[nH]c2nc(-c3cccc(O)c3)cc(-c3cc4cc(Cl)ccc4nc3N3CCOCC3)c12,MTT,72 h,0.0907 µM
